Laboratory results reported in ChEMBL document CHEMBL1151964, “Divergent modes of enzyme inhibition in a homologous structure-activity series” (J Med Chem, 2009).
Activity calls are given as the source filed them. The rule behind the calls is not given here.

Tests used:
Cruzipain [1] = target: T1, Cruzipain (Trypanosoma cruzi, UniProt P25779); assay: Inhibition of Trypanosoma cruzi cruzain preincubated for 5 mins before substrate addition
How it was run: (§1)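 Cruzain IC50s were measured from dose-response curves with Triton X-100 in the assay buffer at either 0.01% or 0.001%. At 0.001% Triton, some runs included pre-incubation with BSA.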

[2] = target: Cruzipain (Trypanosoma cruzi) (UniProt P25779); assay: Inhibition of Trypanosoma cruzi cruzain assessed as colloidal aggregates particles formation after 5 mins by flow cytometry
How it was run: (§2)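 Particle (aggregate) formation was assessed by flow cytometry, with some samples checked by dynamic light scattering. The value is the lowest concentration tested at which particles were seen.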

[3] = Inhibition of Beta-lactamase AmpC at 50 uM preincubated for 5 mins before substrate addition
How it was run: (§3)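 β-Lactamase AmpC inhibition was tested at the concentration stated, both without and with 0.01% Triton X-100. A compound was called an aggregator when its inhibition was detergent-sensitive.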

Cruzipain [4] = target: T1, Cruzipain; assay: Inhibition of Trypanosoma cruzi cruzain preincubated for 5 mins before substrate addition in presence of 0.001% Triton X-100 with 1 mg/ml bovine serum albumin
Cruzipain [5] = target: T1, Cruzipain; assay: Inhibition of Trypanosoma cruzi cruzain preincubated for 5 mins before substrate addition in presence of 0.001% Triton X-100; how it was run: as §1
Cruzipain [6] = target: T1, Cruzipain; assay: Inhibition of Trypanosoma cruzi cruzain preincubated for 5 mins before substrate addition in presence of 0.01% Triton X-100; how it was run: as §1
[7] = target: Cruzipain (Trypanosoma cruzi) (UniProt P25779); assay: Inhibition of Trypanosoma cruzi cruzain assessed as colloidal aggregates particles formation after 5 mins by flow cytometry in presence of 0.001% Triton X-100; how it was run: as §2
[8] = Inhibition of Beta-lactamase AmpC preincubated for 5 mins before substrate addition in presence of 0.01% Triton X-100
How it was run: (§4)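 AmpC β-lactamase inhibition measured without detergent and with 0.01% Triton X-100, at the compound concentrations listed per compound. A compound was classed as an aggregator if its inhibition was detergent-sensitive.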

[9] = Inhibition of Beta-lactamase AmpC at 100 uM preincubated for 5 mins before substrate addition; how it was run: as §4
Cruzipain [10] = target: T1, Cruzipain; assay: Competitive inhibition of Trypanosoma cruzi cruzain by Lineweaver-Burke plot analysis
[11] = target: Cruzipain (Trypanosoma cruzi) (UniProt P25779); conditions: 25 uM
[12] = target: Cruzipain (Trypanosoma cruzi) (UniProt P25779); assay: Inhibition of Trypanosoma cruzi cruzain at 200 uM preincubated for 5 mins before substrate addition
[13] = Inhibition of Beta-lactamase AmpC at 13 uM preincubated for 5 mins before substrate addition; how it was run: as §3
[14] = target: Cruzipain (Trypanosoma cruzi) (UniProt P25779); assay: Inhibition of Trypanosoma cruzi cruzain assessed as colloidal aggregates particles formation at 3.1 uM after 5 mins by dynamic light scattering assay

T1 sequence (P25779 whole entry): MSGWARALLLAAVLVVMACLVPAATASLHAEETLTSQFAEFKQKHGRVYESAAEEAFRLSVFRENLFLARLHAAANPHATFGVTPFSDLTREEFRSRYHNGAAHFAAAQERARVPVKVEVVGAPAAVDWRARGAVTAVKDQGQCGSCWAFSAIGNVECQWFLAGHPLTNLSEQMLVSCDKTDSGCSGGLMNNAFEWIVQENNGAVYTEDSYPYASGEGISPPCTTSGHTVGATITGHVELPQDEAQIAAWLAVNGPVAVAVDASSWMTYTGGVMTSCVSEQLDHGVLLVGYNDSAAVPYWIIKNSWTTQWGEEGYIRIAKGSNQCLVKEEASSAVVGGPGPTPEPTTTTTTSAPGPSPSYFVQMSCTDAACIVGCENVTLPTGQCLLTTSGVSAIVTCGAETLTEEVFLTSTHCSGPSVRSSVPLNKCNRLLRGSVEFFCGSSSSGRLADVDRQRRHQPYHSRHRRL
Chain of Cruzipain (Trypanosoma cruzi) (P25779 123-467 limits assumed): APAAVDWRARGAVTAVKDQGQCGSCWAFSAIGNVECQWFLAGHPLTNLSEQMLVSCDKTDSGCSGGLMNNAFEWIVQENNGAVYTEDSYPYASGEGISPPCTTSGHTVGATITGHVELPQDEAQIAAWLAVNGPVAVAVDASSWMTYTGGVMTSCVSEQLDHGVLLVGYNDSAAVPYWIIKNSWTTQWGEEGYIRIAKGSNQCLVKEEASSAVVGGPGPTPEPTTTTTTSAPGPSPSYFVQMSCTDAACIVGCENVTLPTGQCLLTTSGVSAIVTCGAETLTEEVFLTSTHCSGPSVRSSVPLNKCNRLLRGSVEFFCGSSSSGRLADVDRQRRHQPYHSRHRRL

For Nc1ccccc1-c1nnc(C(=O)Nc2cccc(N3CCCC3)c2)o1, the IC50 (Cruzipain [1]) was 7 µM, the Activity [2] was 50 µM and the inhibition [3] was “Active”. For the same compound, the IC50 (Cruzipain [4]) was 99 µM and the IC50 (Cruzipain [5]) was 7 µM.
Nc1ccccc1-c1nnc(C(=O)Nc2nnc(-c3ccc(Cl)cc3)s2)o1 gave an IC50 (Cruzipain [1]) of 4 µM and an IC50 (Cruzipain [6]) of 4 µM.
Cc1cc2cc(NC(=O)c3nnc(-c4ccccc4N)o3)ccc2[nH]1 showed an IC50 (Cruzipain [1]) of 6 µM, an IC50 (Cruzipain [6]) greater than 100 µM and an IC50 (Cruzipain [5]) of 6 µM.
Compound CCN1CCC[C@H]1CNC(=O)c1nnc(-c2ccccc2N)o1 has an IC50 (Cruzipain [1]) greater than 100 µM, an Activity [2] greater than 200 µM and an IC50 (Cruzipain [6]) greater than 100 µM. For the same compound, the IC50 (Cruzipain [5]) was greater than 100 µM and the Activity [7] was “inactive”.
With CCN(CC)c1ccc(NC(=O)c2nnc(-c3ccccc3N)o2)cc1 the IC50 (Cruzipain [1]) was 36 µM.
In the case of Nc1ncccc1C(=O)OCC(=O)Nc1cc(Cl)ccc1Cl, the IC50 (Cruzipain [1]) is reported as 77 µM, the inhibition [8] is reported as “inactive” and the IC50 (Cruzipain [4]) is reported as 116 µM. For the same compound, the inhibition [9] was “Active”, the IC50 (Cruzipain [5]) was 27 µM and the Ki (Cruzipain [10]) was 32 µM. The inhibition [11] was “Active”, the Activity [7] was 250 nM and the inhibition [12] was 79%.
With COc1ccc(-c2cc(NC(=O)c3nnc(-c4ccccc4N)o3)n[nH]2)cc1 the IC50 (Cruzipain [1]) was 0.2 µM, the inhibition [13] was “Active” and the Activity [2] was 3.1 µM. For the same compound, the Activity [14] was “Active” and the IC50 (Cruzipain [5]) was 0.2 µM.
Work on Nc1ccccc1-c1nnc(C(=O)Nc2ccc3[nH]ncc3c2)o1 yielded an IC50 (Cruzipain [1]) of 41 µM.
Compound Nc1ccccc1-c1nnc(C(=O)NCc2csc(-c3cccs3)n2)o1 has an IC50 (Cruzipain [1]) of 2 µM and an IC50 (Cruzipain [6]) of 2 µM.
COc1ccc(OC)c(CNC(=O)c2nnc(-c3ccccc3N)o2)c1 showed an IC50 (Cruzipain [1]) of 8 µM, an IC50 (Cruzipain [4]) of 45 µM and an IC50 (Cruzipain [5]) of 8 µM.
For Nc1ccccc1-c1nnc(C(=O)Nc2cc(-c3ccccc3)[nH]n2)o1, the IC50 (Cruzipain [1]) was 0.8 µM and the IC50 (Cruzipain [5]) was 0.8 µM.
NC(=O)c1ccsc1NC(=O)COC(=O)c1cc(Br)ccc1N showed an IC50 (Cruzipain [6]) of 90 µM and an inhibition [12] of 61%.
For Nc1ccccc1-c1nnc(C(=O)NCc2nc3ccccc3[nH]2)o1, the IC50 (Cruzipain [1]) was 17 µM.
CC1C2CCC(C)(C2)C1NC(=O)c1nnc(-c2ccccc2N)o1 (stereo unspecified) showed an IC50 (Cruzipain [1]) of 36 µM.
Compound Nc1ccccc1C(=O)OCC(=O)Nc1cc(Cl)ccc1Cl has an IC50 (Cruzipain [1]) of 58 µM.
Nc1ccccc1-c1nnc(C(=O)NCCCn2ccnc2)o1 showed an IC50 (Cruzipain [1]) greater than 100 µM.
Nc1ccccc1-c1nnc(C(=O)Nc2ccc(N3CCOCC3)cc2)o1 showed an IC50 (Cruzipain [1]) of 62 µM and an IC50 (Cruzipain [6]) of 62 µM.
In the case of Nc1ccccc1-c1nnc(C(=O)NCc2cccc3nsnc23)o1, the IC50 (Cruzipain [1]) is reported as 6 µM.
Compound Nc1ccccc1-c1nnc(C(=O)NC2CCNCC2)o1 has an IC50 (Cruzipain [1]) greater than 100 µM.
Compound Nc1ccccc1-c1nnc(C(=O)NCc2cccc(-n3cccn3)c2)o1 has an IC50 (Cruzipain [1]) of 17 µM.
In the case of CC(C)(C)c1cc(NC(=O)c2nnc(-c3ccccc3N)o2)n[nH]1, the inhibition [13] is reported as “Active” and the Activity [2] is reported as 3.1 µM.
For Nc1ncccc1C(=O)OCC(=O)NC1CCCCCC1, the IC50 (Cruzipain [1]) was 87 µM, the Activity [7] was 250 nM and the inhibition [12] was 68%.
Compound Nc1ccccc1-c1nnc(C(=O)NCc2ccccc2N2CCOCC2)o1 has an IC50 (Cruzipain [1]) of 38 µM.
Nc1ccccc1-c1nnc(C(=O)N[C@H]2CCCCNC2=O)o1 gave an IC50 (Cruzipain [1]) greater than 100 µM.
CCC(NC(=O)COC(=O)c1cccnc1N)c1ccc(Br)cc1 (stereo unspecified) gave an IC50 (Cruzipain [1]) of 84 µM, an Activity [7] of 250 nM and an inhibition [12] of 65%.
Nc1ccccc1-c1nnc(C(=O)NCc2ccc(Cn3cccn3)cc2)o1 showed an IC50 (Cruzipain [1]) of 8 µM.
For Cc1ccc(CNC(=O)c2nnc(-c3ccccc3N)o2)o1, the IC50 (Cruzipain [1]) was 14 µM.
Nc1ccccc1-c1nnc(C(=O)NCc2c(Cl)cccc2Cl)o1 gave an IC50 (Cruzipain [5]) of 8 µM.
With Nc1ccccc1-c1nnc(C(=O)Nc2nc(-c3ccc(Cl)cc3)cs2)o1 the IC50 (Cruzipain [1]) was 3 µM.
In the case of Nc1ccccc1-c1nnc(C(=O)NCc2ccc(C(F)(F)F)c(F)c2)o1, the IC50 (Cruzipain [1]) is reported as 10 µM.
In the case of Nc1ccccc1-c1nnc(C(=O)NCc2ccnc(N3CCOCC3)c2)o1, the IC50 (Cruzipain [1]) is reported as 83 µM and the IC50 (Cruzipain [6]) is reported as 83 µM.
